What was measured:
[1] = target: T1, Neutrophil elastase (Homo sapiens) (UniProt P08246); experiment: Inactivation of human leukocyte (neutrophil) elastase (HLE)(HNE) as rate constant; format: functional
T1 sequence (whole entry): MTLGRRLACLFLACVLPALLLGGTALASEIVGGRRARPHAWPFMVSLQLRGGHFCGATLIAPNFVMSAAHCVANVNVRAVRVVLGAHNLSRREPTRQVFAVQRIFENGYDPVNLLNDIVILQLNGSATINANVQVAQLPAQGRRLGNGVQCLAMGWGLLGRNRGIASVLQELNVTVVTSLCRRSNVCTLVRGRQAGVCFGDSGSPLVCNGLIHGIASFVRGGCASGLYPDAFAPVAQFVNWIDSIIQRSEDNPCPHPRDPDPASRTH
Procedure, shortened: (§1)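 HNE (0.1–2.0 μM) in 0.1 M Hepes, 0.5 M NaCl, pH 7.5, 25 °C, was incubated with inhibitor added from Me2SO (final 8–12% v/v). Timed aliquots were diluted 40–200-fold into MeO-Suc-Ala-Ala-Pro-Val-NA (0.1–0.125 mM), and residual activity was read at 410 nm. kobs came from ln(vt/v0) vs time and is reported as kobs/[I]. Very fast cases are lower limits.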

[2] = target: Pancreatic elastase (Sus scrofa) (UniProt P08419+P00772); experiment: Inactivation of porcine pancreatic elastase (PPE) expressed as rate constant.; format: functional
Procedure, shortened: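 PPE (0.1–2.0 μM) was incubated with inhibitor in 0.1 M Hepes, 0.5 M NaCl, pH 7.5, at 25 °C; inhibitor was added in Me2SO to a final 8–12% v/v. Aliquots taken over time were diluted 40–200-fold into Suc-Ala-Ala-Ala-NA (0.6–1.2 mM), with 4-nitroanilide release followed at 410 nm. First-order kobs came from ln(vt/v0) vs time and is given as kobs/[I].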

[3] = target: T1, Neutrophil elastase (Homo sapiens); experiment: Inactivation of human leukocyte (neutrophil) elastase(HLE)(HNE) as rate constant; procedure, shortened: as §1
[4] = test system: Pancreatic elastase (Sus scrofa); experiment: Compound was tested for the inactivation of porcine pancreatic elastase(PPE) expressed as rate constant
[5] = target: T1, Neutrophil elastase (Homo sapiens); experiment: Compound was tested for the inactivation of human leukocyte (neutrophil) elastase(HLE)(HNE) expressed as rate constant; format: functional; procedure, shortened: as §1

| kobs/[I] (second-order inactivation rate constant) [1] [M⁻¹ s⁻¹] | second-order inactivation rate constant (kobs/[I]) [2] [M⁻¹ s⁻¹] | k obs / 1 [3] [M⁻¹ s⁻¹] | [I] [4] [µM] | k obs / 1 [5] [M⁻¹ s⁻¹] | SMILES |
| --- | --- | --- | --- | --- | --- |
| 55000 | 2500 | – | – | – | COc1oc(=O)c2cc(NC(=O)C(C)NS(=O)(=O)c3ccc(C)cc3)ccc2c1Cl (centres undefined) |
| 36000 | 1300 | – | – | – | COc1oc(=O)c2cc(NC(=O)C(NS(=O)(=O)c3ccc(C)cc3)C(C)C)ccc2c1Cl (centres undefined) |
| – | 7100 | – | – | – | COC(=O)c1ccccc1C(=O)Nc1ccc2c(Cl)c(OC)oc(=O)c2c1 |
| 54000 | 6300 | – | – | – | COc1oc(=O)c2cc(NC(=O)C(CC(C)C)NS(=O)(=O)c3ccc(C)cc3)ccc2c1Cl (centres undefined) |
| – | 850 | 13000 | 8.8 | – | COc1oc(=O)c2cc(NC(=O)Oc3ccccc3)ccc2c1Cl |
| 52000 | 2700 | – | – | – | COc1oc(=O)c2cc(NC(=O)c3ccccc3C(=O)O)ccc2c1Cl |
| 9500 | 900 | – | – | – | COc1oc(=O)c2cc(NC(=O)CCC(=O)O)ccc2c1Cl |
| 54000 | 2800 | – | – | – | COC(=O)CCCC(=O)Nc1ccc2c(Cl)c(OC)oc(=O)c2c1 |
| 47000 | 2000 | – | – | – | CCOC(=O)Nc1ccc2c(Cl)c(OC)oc(=O)c2c1 |
| 49000 | 7300 | – | – | – | COc1oc(=O)c2cc(NC(=O)Nc3ccccc3)ccc2c1Cl |
| 66000 | 100 | – | – | – | COc1oc(=O)c2cc(NC(=O)CC(CC(=O)O)c3ccccc3)ccc2c1Cl (centres undefined) |
| – | 20 | – | 600 | 10000 | COc1oc(=O)c2cc(NC(=O)OCC3c4ccccc4-c4ccccc43)ccc2c1Cl |
| 37000 | 2000 | – | – | – | COc1oc(=O)c2cc(NC(=O)Cc3ccccc3)ccc2c1Cl |
| 100000 | 2500 | – | – | – | COC(=O)Nc1cccc(C(=O)Nc2ccc3c(Cl)c(OC)oc(=O)c3c2)c1 |
| 84000 | 1500 | – | – | – | COc1oc(=O)c2cc(NC(=O)C(NS(=O)(=O)c3ccc(C)cc3)c3ccccc3)ccc2c1Cl (centres undefined) |
| – | 650 | – | 8.3 | 9200 | COc1oc(=O)c2cc(N=C=O)ccc2c1Cl |
| 12000 | 17 | – | – | – | COc1oc(=O)c2cc(NC(=O)N(CCc3ccccc3)Cc3ccccc3)ccc2c1Cl |
| 43000 | 2200 | – | – | – | COC(=O)CCC(=O)Nc1ccc2c(Cl)c(OC)oc(=O)c2c1 |
| 51000 | 900 | – | – | – | COc1oc(=O)c2cc(NC(=O)CCCC(=O)O)ccc2c1Cl |
| 130000 | 2400 | – | – | – | COc1oc(=O)c2cc(NC(=O)CC(c3ccccc3)c3ccccc3)ccc2c1Cl |
| 52000 | 20 | – | – | – | COc1oc(=O)c2cc(NC(=O)C(c3ccccc3)c3ccccc3)ccc2c1Cl |
| 47000 | 1100 | – | – | – | COc1oc(=O)c2cc(NC(=O)C(F)(F)C(F)(F)C(F)(F)F)ccc2c1Cl |
| 71000 | 260 | – | – | – | COc1oc(=O)c2cc(NC(=O)OCc3ccccc3)ccc2c1Cl |
| 200000 | 6500 | – | – | – | COc1oc(=O)c2cc(NC(=O)C(Cc3ccccc3)NS(=O)(=O)c3ccc(C)cc3)ccc2c1Cl (centres undefined) |
| 30000 | 2300 | – | – | – | COc1oc(=O)c2cc(NC(C)=O)ccc2c1Cl |
| 66000 | 3100 | – | – | – | COc1oc(=O)c2cc(NC(=O)CCc3ccccc3)ccc2c1Cl |
